Measured values as given in ChEMBL document CHEMBL1145899, “Estrogenic potential of 2-alkyl-4-(thio)chromenone 6-O-sulfamates: potent inhibitors of human steroid sulfatase” (J Med Chem, 2003).

Legend:
[1] = system: MCF7; assay: Stimulation of MCF-7 cell proliferation at 10 nM; assay type: functional, Homo sapiens
Summary of the method: (§1)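 MCF-7 cells hormone-depleted 10 days, then seeded at 20 000 cells/cm² in phenol red-free RPMI with 2.5% charcoal-stripped FCS and held 5 days. Compound (ethanol/DMSO, ≤0.1% solvent) added day 5, refreshed day 8; sulforhodamine counts days 5 and 10; triplicate wells. % stimulation = (growth vs solvent controls ×100) − 100.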

[2] = system: MCF7; assay: Stimulation of MCF-7 cell proliferation at 1000 nM; assay type: functional, Homo sapiens; summary of the method: as §1
[3] = molecular target: Estrogen receptor beta (Homo sapiens) (UniProt Q92731)
[4] = molecular target: T1, Estrogen receptor (Homo sapiens) (UniProt P03372)
T1 sequence (whole entry): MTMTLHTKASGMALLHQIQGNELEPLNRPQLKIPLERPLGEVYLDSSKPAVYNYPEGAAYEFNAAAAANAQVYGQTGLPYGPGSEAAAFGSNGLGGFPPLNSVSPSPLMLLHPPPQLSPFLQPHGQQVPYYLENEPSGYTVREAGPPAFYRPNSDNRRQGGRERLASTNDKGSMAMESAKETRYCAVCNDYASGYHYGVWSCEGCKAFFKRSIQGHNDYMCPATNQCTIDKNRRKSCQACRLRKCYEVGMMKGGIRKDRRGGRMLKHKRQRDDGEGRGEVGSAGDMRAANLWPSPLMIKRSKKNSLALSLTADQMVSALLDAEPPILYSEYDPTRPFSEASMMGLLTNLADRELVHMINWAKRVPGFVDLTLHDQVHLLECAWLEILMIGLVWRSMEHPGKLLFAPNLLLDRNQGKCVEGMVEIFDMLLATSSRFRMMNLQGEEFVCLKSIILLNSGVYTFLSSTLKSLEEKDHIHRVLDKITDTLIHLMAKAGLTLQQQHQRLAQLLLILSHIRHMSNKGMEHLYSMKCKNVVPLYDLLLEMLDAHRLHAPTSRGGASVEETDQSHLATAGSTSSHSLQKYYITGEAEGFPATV

[5] = system: MCF7; assay: Stimulation of MCF-7 cell proliferation at 100 nM; assay type: functional, Homo sapiens; summary of the method: as §1
[6] = molecular target: Estrogen receptor beta (Homo sapiens) (UniProt Q92731); assay: Affinity of sulfamate compound for human estrogen receptor beta
Summary of the method: (§2)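 Fluorescence polarization competition with purified human ER; ER-α final 13 nM or ER-β final 10 nM, fluorescein-estradiol tracer 1 nM final. Compounds from DMSO or ethanol stocks, 0.5% (v/v) final solvent; room temperature 2–2.5 h; triplicate wells. Four-parameter logistic fit; ED50 = concentration giving polarization midway between +tracer/+ER and +tracer/−ER controls. Tested up to solubility limit.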

[7] = molecular target: T1, Estrogen receptor (Homo sapiens); assay: Affinity of sulfamate compound for human estrogen receptor alpha; summary of the method: as §2
[8] = molecular target: T2, Steryl-sulfatase (Homo sapiens, UniProt P08842); assay: Inhibition of steroid sulfatase
T2 sequence (P08842 whole entry): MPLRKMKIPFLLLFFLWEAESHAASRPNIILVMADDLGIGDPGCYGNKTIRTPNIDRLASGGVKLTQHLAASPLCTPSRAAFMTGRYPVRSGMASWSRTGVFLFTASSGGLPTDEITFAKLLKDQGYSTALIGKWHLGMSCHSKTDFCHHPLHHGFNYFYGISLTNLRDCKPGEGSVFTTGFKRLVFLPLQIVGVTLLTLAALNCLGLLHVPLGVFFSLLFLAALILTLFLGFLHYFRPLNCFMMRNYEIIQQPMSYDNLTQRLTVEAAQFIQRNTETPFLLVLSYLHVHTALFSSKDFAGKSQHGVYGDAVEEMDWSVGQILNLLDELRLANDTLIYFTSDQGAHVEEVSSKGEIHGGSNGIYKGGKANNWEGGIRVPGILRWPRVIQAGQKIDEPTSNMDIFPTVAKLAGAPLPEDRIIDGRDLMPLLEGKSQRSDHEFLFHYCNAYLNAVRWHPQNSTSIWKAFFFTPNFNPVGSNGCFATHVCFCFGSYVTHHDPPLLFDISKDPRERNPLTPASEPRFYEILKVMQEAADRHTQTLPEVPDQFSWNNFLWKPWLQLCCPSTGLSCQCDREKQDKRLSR
Summary of the method: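 Purified recombinant human STS; fluorimetric assay with 4-methylumbelliferone sulfate as substrate. IC50 by nonlinear regression; mean of triplicate determinations.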

Chain of Estrogen receptor beta (Homo sapiens) (Q92731 whole entry): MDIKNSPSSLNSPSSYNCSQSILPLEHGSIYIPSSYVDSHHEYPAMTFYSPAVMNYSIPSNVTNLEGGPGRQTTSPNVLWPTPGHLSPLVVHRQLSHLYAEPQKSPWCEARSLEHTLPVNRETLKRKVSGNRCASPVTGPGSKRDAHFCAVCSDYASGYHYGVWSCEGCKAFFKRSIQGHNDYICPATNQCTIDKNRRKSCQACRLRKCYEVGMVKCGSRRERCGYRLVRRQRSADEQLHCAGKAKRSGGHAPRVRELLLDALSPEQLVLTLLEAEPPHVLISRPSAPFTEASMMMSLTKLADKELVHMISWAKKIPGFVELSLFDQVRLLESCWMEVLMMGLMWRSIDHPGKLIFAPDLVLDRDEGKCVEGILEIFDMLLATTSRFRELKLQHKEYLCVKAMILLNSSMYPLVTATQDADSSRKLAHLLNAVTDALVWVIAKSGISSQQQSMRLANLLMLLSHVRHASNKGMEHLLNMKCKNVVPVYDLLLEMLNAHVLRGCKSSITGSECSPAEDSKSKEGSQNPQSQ

Compound	ED50 [3]	ED50 [4]	ED50 [6]	ED50 [7]	IC50 [8]	Stimulation [1]	Stimulation [2]	Stimulation [5]
O=C1CC(C23CC4CC(CC(C4)C2)C3)Oc2ccc(O)cc21 (stereo unspecified)	0.035 µM	0.1 µM	–	–	–	–	–	–
NS(=O)(=O)Oc1ccc2oc(C3CCCCCCCCCCC3)cc(=O)c2c1	> 30 µM	> 10 µM	–	–	–	48%	118%	72%
C[C@]12CC[C@@H]3c4ccc(O)cc4CC[C@H]3[C@@H]1CC[C@@H]2O [ESTRADIOL]	0.011 µM	–	–	–	–	400%	–	–
CCCCCC12CCC(CC1)C(c1cc(=O)c3cc(O)ccc3o1)C2 (stereo unspecified)	> 100 µM	> 100 µM	–	–	–	–	–	–
O=c1cc(C23CC4CC(CC(C4)C2)C3)oc2ccc(O)cc12	1.4 µM	1.5 µM	–	–	–	–	–	–
CCCCCCCCCc1cc(=O)c2cc(OS(N)(=O)=O)ccc2o1	> 100 µM	> 50 µM	–	–	–	0%	0%	0%
NS(=O)(=O)Oc1ccc2oc(C34CC5CC(CC(C5)C3)C4)cc(=O)c2c1	> 30 µM	> 30 µM	–	–	0.0056 µM	71%	116%	88%
CCCCCCCCC(C)(C)c1cc(=O)c2cc(O)ccc2o1	> 100 µM	> 100 µM	–	–	–	–	–	–
O=c1cc(C23CC4CC(CC(C4)C2)C3)sc2ccc(O)cc12	0.48 µM	0.21 µM	–	–	–	–	–	–
CC(C)(C)c1cc(=O)c2cc(O)ccc2o1	69 µM	64 µM	–	–	–	–	–	–
CCCCCCCCC(C)(C)c1cc(=O)c2cc(OS(N)(=O)=O)ccc2o1	> 100 µM	> 30 µM	–	–	–	0%	0%	0%
CC(C)(C)c1cc(=O)c2cc(OS(N)(=O)=O)ccc2o1	> 100 µM	> 100 µM	–	–	–	12%	100%	45%
CCCCCCCCCc1cc(=O)c2cc(O)ccc2o1	> 100 µM	> 100 µM	–	–	–	–	–	–

Second part, led by results:

ED50 [3]	ED50 [4]	ED50 [6]	ED50 [7]	IC50 [8]	Compound	Stimulation [1]	Stimulation [2]	Stimulation [5]
18 µM	4.8 µM	–	–	–	NS(=O)(=O)Oc1ccc2sc(C34CC5CC(CC(C5)C3)C4)cc(=O)c2c1	78%	120%	99%
14 µM	13 µM	–	–	–	NS(=O)(=O)Oc1ccc2c(c1)C(=O)CC(C13CC4CC(CC(C4)C1)C3)O2 (stereo unspecified)	79%	130%	90%
–	–	> 100 µM	> 100 µM	–	NS(=O)(=O)Oc1ccc2oc(CCc3ccccc3)cc(=O)c2c1	16%	45%	33%
2.6 µM	0.9 µM	–	–	–	CC1(C)C(c2cc(=O)c3cc(O)ccc3o2)C1(C)C	–	–	–
–	–	3.7 µM	2.6 µM	–	C[C@]12CC[C@@H]3c4ccc(OS(N)(=O)=O)cc4CCC3[C@@H]1CCC2=O (single isomer, unassigned) [EMATE]	97%	123%	112%
47 µM	30 µM	–	–	–	CC1(C)C(c2cc(=O)c3cc(OS(N)(=O)=O)ccc3o2)C1(C)C	52%	120%	85%
1.5 µM	0.8 µM	–	–	–	O=c1cc(C2CCCCCCCCCCC2)oc2ccc(O)cc12	–	–	–
